Reference: ChEMBL document CHEMBL1152276, “Substituted 2-imino-5-arylidenethiazolidin-4-one inhibitors of bacterial type III secretion” (J Med Chem, 2008)
Active and inactive are the calls of the source. The calls are words filed in the database; no cut-off is given here.

Columns and labels:
[1] = Inhibition of Salmonella enterica serovar Typhimurium type 3 secretion system-mediated SipA protein secretion by Western blotting; design: species or system Salmonella enterica subsp. enterica serovar Typhimurium
Outline: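 Bacteria were grown 18 h in LB broth and pelleted, and culture supernates were 0.2 μm-filtered. Proteins were precipitated with 10% TCA on ice for 30 min, centrifuged, acetone-washed and resolved by SDS-PAGE. Western blots were probed with polyclonal anti-SipA. IC50 was calculated from percent inhibition of secreted SipA using at least 3 inhibitor concentrations.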

[2] = tested on: Salmonella enterica subsp. enterica serovar Typhimurium; assay: Inhibition of Salmonella enterica serovar Typhimurium type 3 secretion system-mediated SipA protein secretion at 1 uM by Western blotting
Salmonella typhimurium = assay: Growth inhibition of Salmonella enterica serovar Typhimurium ATCC 14028 up to 1 mM; type: functional, organism-based; conditions: Salmonella enterica subsp. enterica serovar Typhimurium
Outline: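 Aliquots (30 μL) of a 2 mL overnight culture were dosed with 0.1, 1.0, 2.0, 3.0, 6.0 or 15.0 μL of compound in DMSO. DMSO alone in LB served as the control.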

COc1cc(/C=C2\S/C(=N\c3ccccc3)N(C(C)C(=O)N[C@@H](Cc3c[nH]c4ccccc34)C(N)=O)C2=O)cc(OC)c1O (stereo in doubt; 44b)
IC50 [1]: 29 µM

COc1cc(/C=C2\S/C(=N\c3ccccc3)N(CCCC(=O)OC(C)(C)C)C2=O)cc(OC)c1O
IC50 [1]: 4 µM
Activity [2]: Active

COc1cc(/C=C2\S/C(=N\c3ccccc3)N([C@@H](C)C(=O)N[C@@H](CCCNC(=N)N)C(N)=O)C2=O)cc(OC)c1O
IC50 [1]: 77 µM

O=C1/C(=C/c2ccncc2)S/C(=N\c2ccccc2)N1c1ccccc1
IC50 [1]: 376 µM

COc1ccc(N2C(=O)/C(=C/C(C)(C)C)S/C2=N\c2ccccc2)cc1
IC50 [1]: 160 µM

COc1cc(/C=C2\S/C(=N\c3ccccc3)N([C@H](C)C(=O)N[C@@H](CCCN)C(N)=O)C2=O)cc(OC)c1O
IC50 [1]: 9 µM

COc1cc(/C=C2\S/C(=N\c3ccccc3)N([C@@H](CCCN)C(=O)N[C@@H](C)C(N)=O)C2=O)cc(OC)c1O
IC50 [1]: 32 µM

COc1cc(/C=C2\S/C(=N\c3ccccc3)N([C@@H](CCCN)C(=O)N[C@@H](Cc3ccc(-c4ccccc4)cc3)C(N)=O)C2=O)cc(OC)c1O
Activity (Salmonella typhimurium): inactive
IC50 [1]: 13 µM

COc1cc(/C=C2\S/C(=N\c3ccccc3)N([C@@H](Cc3ccc(-c4ccccc4)cc3)C(=O)N[C@@H](CCCNC(=N)N)C(N)=O)C2=O)cc(OC)c1O
Activity (Salmonella typhimurium): inactive
IC50 [1]: 3 µM

COc1ccc(/N=C2\S/C(=C\c3ccncc3)C(=O)N2c2ccccc2)cc1
IC50 [1]: 137 µM

COc1cc(/C=C2\S/C(=N\c3ccccc3)N([C@@H](CCC(=O)O)C(=O)N[C@@H](Cc3ccc(-c4ccccc4)cc3)C(N)=O)C2=O)cc(OC)c1O
IC50 [1]: 50 µM

COc1cc(/C=C2\S/C(=N\c3ccccc3)N([C@@H](CCCNC(=N)N)C(=O)N[C@@H](Cc3ccc(-c4ccccc4)cc3)C(N)=O)C2=O)cc(OC)c1O
IC50 [1]: 50 µM

COc1cc(/C=C2\S/C(=N\c3ccccc3)N(C(C(=O)N[C@@H](Cc3ccc(O)cc3)C(N)=O)C(C)C)C2=O)cc(OC)c1O (stereo partly specified)
IC50 [1]: 52 µM

COc1cc(/C=C2\S/C(=N\c3ccccc3)N([C@H](C)C(=O)N[C@@H](CCCNC(=N)N)C(N)=O)C2=O)cc(OC)c1O
IC50 [1]: 38 µM

COc1cc(/C=C2\S/C(=N\c3ccccc3)N(C(CCCN)C(=O)N[C@H](CC3CNc4ccccc43)C(N)=O)C2=O)cc(OC)c1O (mixture of isomers)
IC50 [1]: 52 µM

COc1cc(/C=C2\S/C(=N\c3ccccc3)N([C@H](Cc3ccc(-c4ccccc4)cc3)C(=O)N[C@@H](CCCNC(=N)N)C(N)=O)C2=O)cc(OC)c1O
IC50 [1]: 8 µM

COc1cc(/C=C2\S/C(=N\c3ccccc3)N([C@@H](C)C(=O)N[C@@H](Cc3ccc(O)cc3)C(N)=O)C2=O)cc(OC)c1O
IC50 [1]: 112 µM

COc1cc(/C=C2\S/C(=N\c3ccccc3)N(CCCC(=O)O)C2=O)cc(OC)c1O
IC50 [1]: 66 µM

COc1cc(/C=C2\S/C(=N\c3ccccc3)N(C(C)C(=O)N[C@@H](Cc3c[nH]c4ccccc34)C(N)=O)C2=O)cc(OC)c1O (stereo in doubt; 44a)
IC50 [1]: 30 µM

COc1cc(/C=C2\S/C(=N\c3ccccc3)N(C(Cc3ccc(-c4ccccc4)cc3)C(=O)N[C@@H](CCCN)C(N)=O)C2=O)cc(OC)c1O (single isomer, unassigned)
IC50 [1]: 55 µM

COc1cc(/C=C2\S/C(=N\c3ccccc3)N(C(CCCN)C(=O)N[C@@H](CC3CNc4ccccc43)C(N)=O)C2=O)cc(OC)c1O (mixture of isomers)
IC50 [1]: 56 µM

COc1ccc(N2C(=O)/C(=C/C3CCCCC3)S/C2=N\c2ccccc2)cc1
IC50 [1]: 278 µM

O=C1/C(=C/C2CCCCC2)S/C(=N\c2ccccc2)N1c1ccccc1
IC50 [1]: 225 µM

CC(C)(C)/C=C1\S/C(=N\c2ccccc2)N(c2ccccc2)C1=O
IC50 [1]: 244 µM

COc1cc(/C=C2\S/C(=N\c3ccccc3)N([C@@H](C)C(=O)N[C@@H](C)C(N)=O)C2=O)cc(OC)c1O
IC50 [1]: 62 µM

COc1ccc(N2C(=O)/C(=C/c3cc(OC)c(O)c(OC)c3)S/C2=N\c2ccccc2)cc1
IC50 [1]: 51 µM

COc1cc(/C=C2\S/C(=N\c3ccc(CN)cc3)N(c3ccccc3)C2=O)cc(OC)c1O
IC50 [1]: 101 µM

COc1cc(/C=C2\S/C(=N\c3ccccc3)N(c3ccc(CNC(=O)OC(C)(C)C)cc3)C2=O)cc(OC)c1O
Activity (Salmonella typhimurium): inactive
IC50 [1]: 45 µM

COc1cc(/C=C2\S/C(=N\c3ccccc3)N([C@@H](C)C(=O)N[C@@H](CCCN)C(N)=O)C2=O)cc(OC)c1O
IC50 [1]: 16 µM

COc1cc(/C=C2\S/C(=N\c3ccccc3)N(C(CCCNC(=N)N)C(=O)N3CSC[C@H]3C(N)=O)C2=O)cc(OC)c1O (stereo partly specified)
IC50 [1]: 65 µM

COc1cc(/C=C2\S/C(=N\c3ccccc3)N(C(CCCNC(=N)N)C(=O)N[C@@H](C)C(N)=O)C2=O)cc(OC)c1O (stereo partly specified)
IC50 [1]: 41 µM

COc1cc(/C=C2\S/C(=N\c3ccccc3)N(c3ccc(CN)cc3)C2=O)cc(OC)c1O
Activity (Salmonella typhimurium): inactive
IC50 [1]: 52 µM

COc1cc(/C=C2\S/C(=N\c3ccccc3)N(c3ccccc3)C2=O)cc(OC)c1O
Activity (Salmonella typhimurium): inactive
IC50 [1]: 83 µM

O=C1/C(=C/c2ccc(Cl)cc2)S/C(=N\c2ccccc2)N1c1ccccc1
IC50 [1]: 322 µM

CSc1ccc(/C=C2\S/C(=N\c3ccccc3)N(c3ccccc3)C2=O)cc1
IC50 [1]: 26 µM

COc1ccc(/C=C2\S/C(=N\c3ccccc3)N(c3ccccc3)C2=O)cc1OC
IC50 [1]: 278 µM

COc1cc(/C=C2\S/C(=N\c3ccccc3)N(C(CCCNC(=N)N)C(=O)N3Cc4ccccc4C[C@H]3C(N)=O)C2=O)cc(OC)c1O (stereo partly specified)
IC50 [1]: 115 µM

COc1cc(/C=C2\S/C(=N\c3ccccc3)N(CCCCCCN)C2=O)cc(OC)c1O
IC50 [1]: 54 µM

COc1cc(/C=C2\S/C(=N\c3ccccc3)N(CC(=O)O)C2=O)cc(OC)c1O
IC50 [1]: 36 µM
Activity [2]: Active
